Molecules are shown by their SMILES.

Sequence of Phosphatidylinositol 3-kinase regulatory subunit alpha/4,5-bisphosphate 3-kinase catalytic subunit alpha isoform (P27986 whole entry, canonical isoform): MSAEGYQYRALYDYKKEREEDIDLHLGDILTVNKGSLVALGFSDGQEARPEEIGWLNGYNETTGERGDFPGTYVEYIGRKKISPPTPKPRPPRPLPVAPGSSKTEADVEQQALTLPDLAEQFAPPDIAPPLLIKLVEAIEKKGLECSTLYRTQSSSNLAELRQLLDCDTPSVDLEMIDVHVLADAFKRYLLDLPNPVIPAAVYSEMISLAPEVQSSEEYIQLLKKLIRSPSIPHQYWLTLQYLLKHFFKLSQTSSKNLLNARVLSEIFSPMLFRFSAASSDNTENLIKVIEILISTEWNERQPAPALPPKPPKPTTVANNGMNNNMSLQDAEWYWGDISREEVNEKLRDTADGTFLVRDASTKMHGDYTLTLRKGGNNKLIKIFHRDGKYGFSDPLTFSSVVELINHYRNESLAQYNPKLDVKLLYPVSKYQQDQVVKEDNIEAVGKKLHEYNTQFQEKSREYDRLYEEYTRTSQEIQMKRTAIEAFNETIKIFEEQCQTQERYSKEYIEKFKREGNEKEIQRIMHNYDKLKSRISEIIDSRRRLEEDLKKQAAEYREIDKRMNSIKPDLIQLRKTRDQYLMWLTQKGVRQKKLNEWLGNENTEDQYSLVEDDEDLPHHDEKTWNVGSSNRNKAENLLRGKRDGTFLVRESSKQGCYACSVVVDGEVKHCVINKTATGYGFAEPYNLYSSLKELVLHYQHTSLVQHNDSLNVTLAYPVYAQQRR
Sequence of Phosphatidylinositol 3-kinase regulatory subunit alpha/4,5-bisphosphate 3-kinase catalytic subunit alpha isoform (P42336 whole entry, canonical isoform): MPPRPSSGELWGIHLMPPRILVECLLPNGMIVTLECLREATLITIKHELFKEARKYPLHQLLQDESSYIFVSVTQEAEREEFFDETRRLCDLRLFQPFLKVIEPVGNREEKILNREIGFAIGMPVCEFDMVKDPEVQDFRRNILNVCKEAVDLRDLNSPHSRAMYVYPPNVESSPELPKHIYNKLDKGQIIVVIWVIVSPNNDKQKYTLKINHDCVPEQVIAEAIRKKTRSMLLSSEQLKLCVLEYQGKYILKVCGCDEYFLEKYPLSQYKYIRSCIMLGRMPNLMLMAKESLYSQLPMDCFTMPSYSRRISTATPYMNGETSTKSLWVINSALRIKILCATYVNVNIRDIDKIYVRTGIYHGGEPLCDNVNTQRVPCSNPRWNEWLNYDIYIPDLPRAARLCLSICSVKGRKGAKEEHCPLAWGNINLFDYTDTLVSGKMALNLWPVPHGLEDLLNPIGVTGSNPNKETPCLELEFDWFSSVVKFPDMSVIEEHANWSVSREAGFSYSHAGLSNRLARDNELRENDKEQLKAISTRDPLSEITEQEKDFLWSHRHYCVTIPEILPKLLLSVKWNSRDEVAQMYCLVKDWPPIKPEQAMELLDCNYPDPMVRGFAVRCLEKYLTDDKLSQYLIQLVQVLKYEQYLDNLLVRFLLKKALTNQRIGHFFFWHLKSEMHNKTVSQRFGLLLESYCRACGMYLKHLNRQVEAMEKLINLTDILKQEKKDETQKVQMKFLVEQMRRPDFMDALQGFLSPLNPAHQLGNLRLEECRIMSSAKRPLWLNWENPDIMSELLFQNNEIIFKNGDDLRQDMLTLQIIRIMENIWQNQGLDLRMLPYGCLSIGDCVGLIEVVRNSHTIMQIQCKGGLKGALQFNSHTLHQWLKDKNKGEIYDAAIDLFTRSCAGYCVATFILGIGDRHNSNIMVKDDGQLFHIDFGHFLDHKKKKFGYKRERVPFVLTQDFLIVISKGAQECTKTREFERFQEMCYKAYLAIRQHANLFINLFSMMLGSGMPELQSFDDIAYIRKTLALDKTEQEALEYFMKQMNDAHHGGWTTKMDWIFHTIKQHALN

In this assay the target is Phosphatidylinositol 3-kinase regulatory subunit alpha/4,5-bisphosphate 3-kinase catalytic subunit alpha isoform (Homo sapiens, UniProt P27986+P42336). Put plainly: Inhibition of PI3K p110alpha/p85alpha. The method, boiled down:
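Biochemical kinase assay following the kit manufacturer's protocol with a modified kinase buffer (50 mM HEPES pH 7.5, 3 mM MgCl2, 100 mM NaCl, 1 mM EGTA, 0.04% CHAPS, 2 mM TCEP, 0.01 mg/ml BGG); 10 nM enzyme; ATP 50 µM; values are averages of two independent experiments, each in duplicate.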
Regarding `CCNC(=O)c1cn2cc(-c3cccc4[nH]ncc34)nc(N3CCOCC3)c2n1`, the IC50 (in general, the point on the concentration scale where inhibition reaches its midpoint) was determined as 0.092 µM.
Next, `Cc1cn2cc(-c3cccc(O)c3)nc(N3CCOCC3)c2n1`: 0.096 µM.
On to `Oc1cccc(-c2cn3cc(CN4CCOCC4)nc3c(N3CCOCC3)n2)c1`, for which the IC50 was determined as 0.444 µM.
Next, `CNC(=O)c1cn2cc(-c3cccc4[nH]ncc34)nc(N3CCOCC3)c2n1`: 0.11 µM; `Oc1cccc(-c2cn3cc(C4CC4)nc3c(N3CCOCC3)n2)c1`: 0.34 µM; `O=C1CN(Cc2cn3cc(-c4cccc(O)c4)nc(N4CCOCC4)c3n2)CCN1`: 0.54 µM.
For `O=C(NCCN1CCOCC1)c1cn2cc(-c3cccc4[nH]ncc34)nc(N3CCOCC3)c2n1`, the IC50 was 0.038 µM.
As to `Oc1cccc(-c2cn3cc(C(F)(F)F)nc3c(N3CCOCC3)n2)c1`, the IC50 amounted to 0.108 µM. Against the preceding compound, the IC50 is about 2.8-fold higher.
As for `OCc1cn2cc(-c3cccc(O)c3)nc(N3CCOCC3)c2n1`, the figure is 0.639 µM.
For `CC(=O)N1CCN(Cc2cn3cc(-c4cccc(O)c4)nc(N4CCOCC4)c3n2)CC1`, the IC50 was 0.451 µM.

(Values after BindingDB's records for doi:10.1016/j.bmcl.2012.01.074 (Spanish National Cancer Research Centre (Cnio), 2012).)
